Drawing on PMC4134686 (Journal of the American Chemical Society, 2013), this text covers Kd for one compound.

Holding throughout (assay): isothermal titration calorimetry
Common to all, as to format: binding

Test [1] concerns the target BsSecA (Bacillus subtilis, UniProt P28366, E208Q). The gist of the method: (§1)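 Full-length native-sequence SecA purified by ion-exchange, hydrophobic and gel-filtration chromatography, then dialysed >18 h against TKM (50 mM Tris-HCl pH 8.0, 50 mM KCl, 5 mM MgCl₂) with 3 buffer changes. Mg-ADP dissolved in final dialysate and titrated at 25 °C into 20 μM WT BsSecA, 30 μM E208Q BsSecA or 10 μM WT EcSecA.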

For a further test, the target named is EcSecA (Escherichia coli, UniProt P10408). The gist of the method: as §1
Test [2] concerns the target BsSecA (Bacillus subtilis, UniProt P28366). The method in brief:
as §1

As a reminder, the Kd is the equilibrium constant for the complex coming apart. Higher therefore signals lower affinity. As to `Nc1ncnc2c1ncn2[C@@H]1O[C@H](COP(=O)(O)OP(=O)(O)O)[C@@H](O)[C@H]1O` [Mg-ADP], the Kd on BsSecA [1] stood at 7.7 ± 0.3 µM; on EcSecA it was 62 ± 4 nM; at BsSecA [2], 180 ± 10 nM.
